bIAP act: intestinal alkaline phosphatase (bovine) activation | actives 0.17% (n = 200,000) | activation factor at 20 µM | purified bovine IAP, CDP-star luminescence, 30 min; stronger effect = higher value; fold of DMSO-control signal, blank-subtracted | AID 1016;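 active means activation factor of 2 or more at 20 µM, a signal rise over negative controls twice the positive control's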
hIAP block: human IAP inhibition; purified IAP, CDP-Star luminescence, 30 min; inhibition, % at 10 µM; actives 0.12% (n = 330,000);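 active means inhibition reaching a set limit with compound at 10 µM in the primary screen, cut at about 35% in these data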;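 further: plate controls were DMSO wells with enzyme for no effect and no-enzyme buffer wells for full effect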
Target sequence (P09923 whole entry, looked up): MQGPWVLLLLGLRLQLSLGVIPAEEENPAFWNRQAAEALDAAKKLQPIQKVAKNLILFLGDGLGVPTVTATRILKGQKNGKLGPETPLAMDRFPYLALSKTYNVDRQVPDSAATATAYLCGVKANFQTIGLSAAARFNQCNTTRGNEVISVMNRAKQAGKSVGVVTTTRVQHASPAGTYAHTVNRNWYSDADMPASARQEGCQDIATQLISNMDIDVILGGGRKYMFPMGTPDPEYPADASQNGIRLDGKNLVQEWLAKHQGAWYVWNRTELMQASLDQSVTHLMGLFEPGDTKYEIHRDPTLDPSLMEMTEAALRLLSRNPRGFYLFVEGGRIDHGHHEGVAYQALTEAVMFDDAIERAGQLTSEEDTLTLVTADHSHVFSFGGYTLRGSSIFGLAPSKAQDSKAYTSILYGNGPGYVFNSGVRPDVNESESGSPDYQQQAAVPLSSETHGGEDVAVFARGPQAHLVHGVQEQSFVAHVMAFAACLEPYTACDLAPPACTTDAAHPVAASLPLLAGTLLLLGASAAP
hIAP activ: human IAP activation | activation factor at 10 µM | actives 0.16% (n = 330,000) | purified human IAP, CDP-Star luminescence, 30 min; stronger effect = higher value; 1 = vehicle-only enzyme, 0 = enzyme-free background;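 active means activation factor of the enzyme at least 2-fold when tested at 20 µM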
mIAP block: mouse IAP inhibition; purified mouse IAP, CDP-Star luminescence, 30 min; inhibition, % at 10 µM; actives 0.2% (n = 330,000); AID 2806;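 active means inhibition of at least 40% at 10 µM in the primary screen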;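 further: plate controls were DMSO with enzyme for no effect and no enzyme wells for full effect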
mIAP act: increases mouse intestinal alkaline phosphatase activity; activation factor at 10 µM; AID 2805; muIAP, CDP-Star luminescence, 30 min; stronger effect = higher value; 1 = vehicle-only enzyme signal, 0 = enzyme-free wells; actives 0.24% (n = 330,000);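 active means activation factor of at least 2 at 20 µM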
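System: mouse IAP enzyme. Reagent: CDP-Star chemiluminescent phosphatase substrate. Benchmarks: DMSO wells, no-enzyme wells. Times: 30 min enzyme-substrate-compound incubation at room temperature. Detection: luminescence from enzymatic CDP-Star hydrolysis. Doses: test compounds delivered from DMSO solution.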
bIAP inh: intestinal alkaline phosphatase (bovine) inhibition | purified bovine IAP, CDP-star luminescence, 30 min | inhibition, % at 20 µM | 190,000 tested, under 10 active | AID 1019;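 active means over 50% inhibition of intestinal alkaline phosphatase at 20 µM in the single-dose screen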
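Assay system: bovine IAP enzyme; medium: DEA buffer 100 mM, pH 9.8, with MgCl2 1.0 mM, ZnCl2 0.02 mM; doses: 20 µM single dose; incubation: enzyme reaction for 30 min at room temperature; detection: CDP-star luminescence signal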
* marks the source's active call; other numbers are inactive results. An excerpt weighted towards active compounds, which were near 0.72% of everything screened.

How did COc1ccccc1NS(=O)(=O)c1cccc(NC(=O)Nc2cccc(Cl)c2)c1 do in these assays?
bIAP act: 0.9; hIAP block: -6; hIAP activ: 1.1; mIAP block: -124; mIAP act: 2.2*; bIAP inh: 10

Results for COCCn1c(N/N=C(C)/C=C/c2ccccc2)nc2c1c(=O)[nH]c(=O)n2C ?
bIAP act: 2.8*; bIAP inh: -179

What do the screens show for `CCn1cc(CN2CCN(CCC(C)C)C(CCO)C2)c2ccccc21` (stereo unspecified)?
hIAP block: -16; hIAP activ: 1.2; mIAP block: 8; mIAP act: 0.92

What do the screens show for `COc1cc(/C=C2/C(=O)NN(c3cccc(F)c3)C2=O)ccc1OC(=O)c1ccco1`?
bIAP act: 2.1*; hIAP block: 16; hIAP activ: 0.84; mIAP block: 11; mIAP act: 0.89; bIAP inh: -109

How did Cc1ccc(NC(=S)NC(NC(=O)c2ccccc2)C(Cl)(Cl)Cl)c(C)c1 (stereo unspecified) do in these assays?
bIAP act: 1.2; hIAP block: -6; hIAP activ: 1.1; mIAP block: -84; mIAP act: 1.8; bIAP inh: -18

What do the screens show for `CCC(=O)Nc1cccc(-c2nnc(-c3cccc(NC(=O)CC)c3)o2)c1`?
bIAP act: 1; hIAP block: 5; hIAP activ: 0.95; mIAP block: 44*; mIAP act: 0.56; bIAP inh: 5

How did CCCCCCCCCCCCCCCCn1cc[n+](CC(C)=O)c1 do in these assays?
bIAP act: 5.2*; bIAP inh: -417

What do the screens show for `O=C1S/C(=C\C=C\c2ccco2)C(=O)N1c1ccc(O)cc1`?
bIAP act: 1.6; hIAP block: 1; hIAP activ: 0.99; mIAP block: 80*; mIAP act: 0.2; bIAP inh: -59

What do the screens show for `O=C(NC1CC2CCCC(C1)N2C(=O)Nc1ccccc1Cl)C1CC1` (stereo unspecified)?
hIAP block: 0; hIAP activ: 1; mIAP block: 0; mIAP act: 1

Results for Cc1ccc(/C=c2\sc3nc(-c4ccccc4Br)nn3c2=O)o1 ?
bIAP act: 1; hIAP block: 20; hIAP activ: 0.8; mIAP block: 49*; mIAP act: 0.51; bIAP inh: 3

What do the screens show for `COc1ccc(CCNC(=O)c2cc(-c3cc(C)cc(C)c3O)n[nH]2)cc1OC`?
hIAP block: -79; hIAP activ: 1.8; mIAP block: -15; mIAP act: 1.1

Results for COc1cccc(-c2nc(SC)nc3sc(C(=O)NC(C)(C)C)c(N)c23)c1 ?
hIAP block: 7; hIAP activ: 0.93; mIAP block: 9; mIAP act: 0.91

What do the screens show for `Cc1ccc2nc(C3CCN(CC(=O)Nc4ccc5c(c4)OCCO5)CC3)[nH]c2c1`?
bIAP act: 2.1*; hIAP block: 11; hIAP activ: 0.89; mIAP block: -10; mIAP act: 1.1; bIAP inh: -113

Results for Cc1ccc(NC(=O)C(Cc2ccccc2)NC(=O)OCc2ccccc2)cc1C (stereo unspecified) ?
bIAP act: 1; hIAP block: -7; hIAP activ: 1.1; mIAP block: -111; mIAP act: 2.1*; bIAP inh: -3

Results for COc1cc(/C=N/N=C2/C(=O)Nc3ccccc32)ccc1O ?
bIAP act: 0.9; hIAP block: 22; hIAP activ: 0.79; mIAP block: 12; mIAP act: 0.88; bIAP inh: 11

Results for COc1ccc(CC(=O)OCC(=O)Nc2ccc(Cl)cc2C)cc1 ?
hIAP block: 9; hIAP activ: 0.91; mIAP block: -2; mIAP act: 1

Results for O=C(Nc1ccccc1)Nc1ccc(S(=O)(=O)N2CCCCC2)cc1 ?
bIAP act: 0.8; hIAP block: 6; hIAP activ: 0.94; mIAP block: -140; mIAP act: 2.4*; bIAP inh: 17

Results for CCOc1ccc(S(=O)(=O)NCCC(=O)NCCOc2ccccc2OC)cc1 ?
hIAP block: 0; hIAP activ: 0.99; mIAP block: 2; mIAP act: 0.98

What do the screens show for `CN1CCCN(S(=O)(=O)c2cccc(C(F)(F)F)c2)c2nc3ccccc3nc21`?
hIAP block: 6; hIAP activ: 0.94; mIAP block: -6; mIAP act: 1.1

How did COc1ccc(-c2csc(=Nc3ccccc3)n2CCO)cc1 do in these assays?
bIAP act: 2*; hIAP block: -3; hIAP activ: 1; mIAP block: 9; mIAP act: 0.91; bIAP inh: -95

How did FC(F)(F)Sc1ccc(NC(=S)NCc2ccccc2)cc1 do in these assays?
hIAP block: 0; hIAP activ: 1; mIAP block: -132; mIAP act: 2.3*

Results for CCC1CCCCN1CCCNC(=O)c1c(O)nc2ccccn2c1=O (stereo unspecified) ?
hIAP block: 7; hIAP activ: 0.93; mIAP block: 6; mIAP act: 0.94

What do the screens show for `CC(Cc1cccs1)NC(=O)Nc1ccc(Cl)cc1` (stereo unspecified)?
bIAP act: 0.8; hIAP block: -12; hIAP activ: 1.1; mIAP block: -130; mIAP act: 2.3*; bIAP inh: 16

How did Cc1cc(C)c(S(=O)(=O)Nc2ccc(O)c(Sc3ncn[nH]3)c2)c(C)c1 do in these assays?
bIAP act: 1; hIAP block: 7; hIAP activ: 0.93; mIAP block: 69*; mIAP act: 0.31; bIAP inh: 2

Results for CCN(C(=O)CSc1nnc(-c2ccc(OC)cc2)n1C(C)C)C1CCS(=O)(=O)C1 (stereo unspecified) ?
hIAP block: -10; hIAP activ: 1.1; mIAP block: -4; mIAP act: 1

What do the screens show for `COc1ccc(NC(=O)c2ccc(=O)[nH]c2)cc1S(=O)(=O)N1CCOCC1`?
hIAP block: -5; hIAP activ: 1; mIAP block: -7; mIAP act: 1.1

Results for CC(=O)N1CC(C)Oc2ccc(S(=O)(=O)NC(CC(=O)O)c3cc(C)ccc3C)cc21 (stereo unspecified) ?
hIAP block: -16; hIAP activ: 1.2; mIAP block: -1; mIAP act: 1
